Results from ChEMBL document CHEMBL4513216, “Probing the Open Global Health Chemical Diversity Library for Multistage-Active Starting Points for Next-Generation Antimalarials” (ACS Infect Dis, 2020).

Assay: Toxicity liver stage against HepG2, at 10uM
Format: cell-based
Set-up: test concentration 10 uM, cell line HepG2-A16-CD81EGFP
Conditions: human, HepG2-A16-CD81EGFP cells; read-out: INHIBITION
Summary of the method: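 Uninfected HepG2-A16-CD81EGFP cells, 3 × 10^3 per well, 1536-well, plated on prespotted compound at 10 μM final, parasite-free screening media added to match infected plates; puromycin 10 μM positive, DMSO 0.5% negative; run in parallel with 48 h PbLuc assay at 37 °C, 5% CO2; viability by CellTiter-Glo luminescence, normalized to controls.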

Row | SMILES | cytotoxicity at 10 µM [%]
1 | COCCN(CC(F)F)c1cc(C(F)(F)F)nc2ncnn12 | 4.11
2 | CN(C)S(=O)(=O)N1CCC(OCCCc2ccccc2)C1 (stereo unspecified) | 0.696
3 | Cc1ccc(NC(=O)N2CCOC(C)(c3cnn(C)c3)C2)c(C)c1 (stereo unspecified) | 6.05
4 | CC(C)Oc1ccccc1C1CC(=O)Nc2c1cnn2C (stereo unspecified) | 2.09
5 | O=c1c(NCCO)c(N2CCN(c3ccccc3)CC2)c1=O | -6.95
6 | Cn1ccnc1SCCNC(=O)c1c[nH]nc1C1CCCCC1 | -4.68
7 | COCCC(=O)NCCCOC1CCCc2ccccc21 (stereo unspecified) | -6.87
8 | COc1ccc(NC(C)C(=O)N2CCCC2)cn1 (stereo unspecified) | -4.96
9 | Cc1nn(C)c(C)c1CCC(=O)Nc1cccn(C)c1=O | -1.96
10 | Cc1ccccc1CSc1ncc(Br)c(C(=O)O)n1 | 6.99
11 | CC(C)c1nc2oc(C(=O)N3CCOCC3)c(N)c2c2c1CCCC2 | -3.71
12 | O=C(c1ccc(CNC2CCSC2)cc1)N1CCCC1 (stereo unspecified) | -4.05
13 | O=C(c1ccc(F)cc1)N1CCOC(c2nc(-c3ncccn3)no2)C1 (stereo unspecified) | -12.4
14 | CNC(=O)c1cc2c(nc1NCC(C)C)CCN(c1ncccn1)CC2 | -157
15 | c1cncc(CN2CCCn3nnc(COCC4CC4)c3C2)c1 | -110
16 | CC(=O)c1cnc(NCCCN2CCOCC2)nc1C | -2.77
17 | Cc1ccc(C)c(C(=O)NCC(c2cccn2C)N2CCCCCC2)c1 (stereo unspecified) | 5.64
18 | Cc1csc(N2CCN(C(=O)c3cc(Cl)c[nH]3)CC2)n1 | -2.82
19 | CCc1nnc(CNCC2CCN(CC(O)c3ccccc3)CC2)o1 (stereo unspecified) | -1.49

Row | SMILES | cytotoxicity at 10 µM [%]
20 | COc1cccc(NC(=O)CN(C(C)C)C2CC2)c1 | -2.83
21 | O=C(NC1CCCC1)N1CCCC(c2nccn2Cc2ccncc2)C1 (stereo unspecified) | -18.3
22 | CN1CCN(C(=O)Cc2ccc(F)cc2)Cc2cccnc21 | 0.0773
23 | Cc1ccc2oc(C(=O)N3CCC(C(=O)N4CCCC4)CC3)cc2n1 | -1.35
24 | COCC(=O)N1CCOC2(CCCN(c3cnccn3)C2)C1 (stereo unspecified) | 7.83
25 | Cc1nn(C)c2nc(-c3ccccn3)nc(NC[C@@H]3CCCO3)c12 | 7.49
26 | O=C(O)c1ccc(Cc2cccc(F)c2)nc1 | 3.11
27 | CC(C)n1nnc2c(sc3nc(N4CCOCC4)c4c(c32)CCC4)c1=O | 3.26
28 | CCCc1cc(C(=O)NCCC2=CCCCC2)[nH]n1 | -51.8
29 | COc1ccc(C(=O)Nc2n[nH]c(C3CCCO3)n2)cc1 (stereo unspecified) | -2.46
30 | Cc1cnc(CN(C)C2CCN(Cc3nc4c(F)cccc4[nH]3)C2)o1 (stereo unspecified) | 2.53
31 | O=C(CC1CCCO1)NS(=O)(=O)Cc1cc(-c2ccccc2)no1 (stereo unspecified) | 9.95
32 | CC(C)c1noc(C2CCCN2C(=O)Cc2cn3ccsc3n2)n1 (stereo unspecified) | 4.52
33 | Cc1ccc2c(c1)OC1(NC2=O)C(=O)N(C)c2ccccc21 (stereo unspecified) | -23.8
34 | Cc1nc(C)c(C(=O)NCCNc2ncccc2C#N)s1 | -1.5
35 | NC(=O)c1ccc(C2CCCN2C(=O)Cn2nc3ccccc3n2)s1 (stereo unspecified) | 9.15
36 | CCN(C)C(=O)c1ccc(N2CCC(Oc3cccc(F)c3)CC2)nc1 | -23.7
37 | Cc1ccccc1N1CC2(CCN(S(=O)(=O)C3CC3)C2)CC1=O (stereo unspecified) | 3.12
38 | c1ccc(COCC2CNCc3nccn3C2)nc1 (stereo unspecified) | 14.4

Row | SMILES | cytotoxicity at 10 µM [%]
39 | CC(=O)N(Cc1noc(C)n1)C1CCN(Cc2ccccc2C#N)C1 (stereo unspecified) | -1.76
40 | Cn1nc(CN2CCCCC2)c2c1CN(Cc1ccoc1)C2 | -0.449
41 | Cc1noc(C)c1-c1cncc(C2CCCN2Cc2cncnc2)n1 (stereo unspecified) | 5.25
42 | Cc1cccc(N2CCCC3(C2)CN(S(C)(=O)=O)CCO3)c1 (stereo unspecified) | 10.2
43 | CO[C@@H]1CCC[C@@H](NC(=O)C(C)(C)c2cccc(F)c2)[C@H]1O | -1.09
44 | Cc1nc(N2CCCC(N3CCCC3)C2)c2cnn(C)c2n1 (stereo unspecified) | -4.07
45 | CC1(C)CCN(S(=O)(=O)N2CCCC(c3cccc(C(=O)O)c3)C2)CC1 (stereo unspecified) | -0.879
46 | CC(C)NC(=O)CNC(=O)C12CCC(=O)N1c1cc(Cl)ccc1S2 (stereo unspecified) | 11.7
47 | C[C@@H]1CN(C(=O)CCCN2CCCC2)CC[C@@]1(O)C1CCOCC1 | -0.422
48 | O=C(NCC1CC1)[C@@H]1CCO[C@@H]2CCN(Cc3ccco3)C[C@H]21 | -4.93
49 | Cc1nc(CN2CCN(C(=O)NC(C)c3cccnc3)CC2)cs1 (stereo unspecified) | -10.4
50 | Cc1nc(C)n(CC2CCCN2Cc2ncc(-c3ccccc3)o2)n1 (stereo unspecified) | -4.92
51 | Cc1ccc(-n2nc(C)c3c2NC(=O)CC3c2cnc(N)s2)cc1 (stereo unspecified) | 5.56
52 | CNS(=O)(=O)Cc1ccc(CNC(=O)c2ccc(C)[nH]c2=O)cc1 | -3.3
53 | Cc1ccc(NC(=O)Nc2c[nH]c(=O)[nH]c2=O)c(C)c1 | 18.2
54 | CNc1nc(C(=O)N2CCCCC2c2ccc(CN(C)C)cc2)cs1 (stereo unspecified) | -2.86
55 | CCOCCCn1c(NC(=O)c2ccnc(C)n2)nc2ccccc21 | -21.1
56 | Cc1nc(C)c(CNC(=O)NC(c2nnc3n2CCC3)C(C)C)s1 (stereo unspecified) | -1.79
